pIC50: −log10 of the molar value. The source made the active and inactive calls. No cut-off for these calls is given here.
How the values were obtained:
[1] = Antiproliferative activity against human HCT8 cells assessed as inhibition of cell proliferation after 72 hrs by MTT assay; type: functional, cell-based; details: HCT-8, 72 h
Outline: (§1)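 Cells (1.0 × 10^4/well) grown overnight in DMEM with 10% FBS. Treated in triplicate with eight concentrations ([…]) of compound from DMSO stock, final DMSO <0.4%, for 72 h. MTT added for the last 4 h, formazan dissolved in DMSO, read at 570 nm. Inhibition = (Acontrol−Atreated)/Acontrol. IC50 given as mean ± SD of three independent experiments.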

[2] = Antiproliferative activity against 5-FU resistant human HCT8 cells assessed as inhibition of cell proliferation after 72 hrs by MTT assay; type: functional, cell-based; details: HCT-8, 72 h; outline: as §1
HCT-8 [3] = assay: Induction of nitric oxide release in human HCT8 cells at 100 uM incubated for 150 mins by Griess assay; type: functional, cell-based
Outline: (§2)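 Cells (1 × 10^6/well) treated in triplicate with compound at 100 µM for 150 min. Lysates mixed with Griess reagent for 10 min at 37 °C and read at 540 nm. Nitrite quantified from a sodium nitrite standard curve; 0.4% DMSO-treated cells served as background. Mean ± SD of three experiments.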

HCT-8 [4] = assay: Induction of nitric oxide release in 5-FU resistant human HCT8 cells at 100 uM incubated for 150 mins by Griess assay; type: functional, cell-based; outline: as §2
[5] = Antiproliferative activity against human HCT8 cells assessed as inhibition of cell proliferation at 1 uM after 72 hrs by MTT assay; type: functional; details: HCT-8, 72 h, read-out: GI
Outline: (§3)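 Cells grown in DMEM with 10% FBS and exposed to compound at 1 µM for 72 h. Proliferation measured by MTT at 570 nm and expressed as % inhibition versus untreated cells. Mean ± SD of three independent experiments.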

[6] = Antiproliferative activity against 5-FU resistant human HCT8 cells assessed as inhibition of cell proliferation at 1 uM after 72 hrs by MTT assay; type: functional; details: HCT-8, 72 h, read-out: GI; outline: as §3
[7] = Antiproliferative activity against human CCD-841-CoN cells assessed as inhibition of cell proliferation after 72 hrs by MTT assay; type: cell-based; outline: as §1
CCD-841CoN = assay: Induction of nitric oxide release in human CCD-841-CoN cells at 100 uM incubated for 150 mins by Griess assay; type: functional, cell-based; outline: as §2

| Structure (SMILES) | pIC50 [1] | pIC50 [2] | Activity (HCT-8 [3]) | Activity (HCT-8 [4]) | inhibition of growth at 1 µM [5] [%] | inhibition of growth at 1 µM [6] [%] | pIC50 [7] | Activity (CCD-841CoN) |
| --- | --- | --- | --- | --- | --- | --- | --- | --- |
| CC1(C)CC[C@]2(C(=O)NCC(=O)O)CC[C@]3(C)[C@H](C(=O)C=C4[C@@]5(C)C=C(C#N)C(=O)C(C)(C)[C@@H]5CC[C@]43C)[C@@H]2C1 | 5.50 | 5.65 | inactive | inactive |  |  |  |  |
| C[C@@H](NC(=O)[C@]12CCC(C)(C)C[C@H]1[C@H]1C(=O)C=C3[C@@]4(C)C=C(C#N)C(=O)C(C)(C)[C@@H]4CC[C@@]3(C)[C@]1(C)CC2)C(=O)OCC#CCOc1no[n+]([O-])c1S(=O)(=O)c1ccccc1 | 6.43 | 6.56 | Active | Active | > 90 | > 90 | 6.02 | inactive |
| CC1(C)CC[C@]2(C(=O)N3CCC[C@H]3C(=O)OCCCOc3no[n+]([O-])c3S(=O)(=O)c3ccccc3)CC[C@]3(C)[C@H](C(=O)C=C4[C@@]5(C)C=C(C#N)C(=O)C(C)(C)[C@@H]5CC[C@]43C)[C@@H]2C1 |  |  | inactive | inactive |  |  |  | inactive |
| O=c1[nH]cc(F)c(=O)[nH]1 [FLUOROURACIL] | 6.04 | 4.44 |  |  |  |  |  |  |
| CC1(C)CC[C@]2(C(=O)NCCCC(=O)OCC#CCOc3no[n+]([O-])c3S(=O)(=O)c3ccccc3)CC[C@]3(C)[C@H](C(=O)C=C4[C@@]5(C)C=C(C#N)C(=O)C(C)(C)[C@@H]5CC[C@]43C)[C@@H]2C1 | 6.30 | 6.42 |  |  | > 90 | > 90 | 5.77 |  |
| CC1(C)CC[C@]2(C(=O)N3CCC[C@H]3C(=O)OCCCCCCOc3no[n+]([O-])c3S(=O)(=O)c3ccccc3)CC[C@]3(C)[C@H](C(=O)C=C4[C@@]5(C)C=C(C#N)C(=O)C(C)(C)[C@@H]5CC[C@]43C)[C@@H]2C1 |  |  | inactive | inactive |  |  |  | inactive |
| CC1(C)CC[C@]2(C(=O)NCC(=O)OCCCOc3no[n+]([O-])c3S(=O)(=O)c3ccccc3)CC[C@]3(C)[C@H](C(=O)C=C4[C@@]5(C)C=C(C#N)C(=O)C(C)(C)[C@@H]5CC[C@]43C)[C@@H]2C1 | 6.26 | 6.42 |  |  | > 90 | > 90 | 5.76 |  |
| CC1(C)CC[C@]2(C(=O)N3CCC[C@H]3C(=O)OCC#CCOc3no[n+]([O-])c3S(=O)(=O)c3ccccc3)CC[C@]3(C)[C@H](C(=O)C=C4[C@@]5(C)C=C(C#N)C(=O)C(C)(C)[C@@H]5CC[C@]43C)[C@@H]2C1 | 6.36 | 6.46 |  |  | > 90 | > 90 | 5.85 |  |
| CC1(C)CC[C@]2(C(=O)N3CCC[C@H]3C(=O)OCCCCOc3no[n+]([O-])c3S(=O)(=O)c3ccccc3)CC[C@]3(C)[C@H](C(=O)C=C4[C@@]5(C)C=C(C#N)C(=O)C(C)(C)[C@@H]5CC[C@]43C)[C@@H]2C1 |  |  | inactive | inactive |  |  |  | inactive |
| CC1(C)CC[C@]2(C(=O)NCCC(=O)OCC#CCOc3no[n+]([O-])c3S(=O)(=O)c3ccccc3)CC[C@]3(C)[C@H](C(=O)C=C4[C@@]5(C)C=C(C#N)C(=O)C(C)(C)[C@@H]5CC[C@]43C)[C@@H]2C1 | 6.42 | 6.34 |  |  | > 90 | > 90 | 5.83 |  |
| CC1(C)CC[C@]2(C(=O)NCC(=O)OCCCCOc3no[n+]([O-])c3S(=O)(=O)c3ccccc3)CC[C@]3(C)[C@H](C(=O)C=C4[C@@]5(C)C=C(C#N)C(=O)C(C)(C)[C@@H]5CC[C@]43C)[C@@H]2C1 | 6.42 | 6.50 |  |  | > 90 | > 90 | 5.95 |  |
| O=S(=O)(c1ccccc1)c1c(OCC#CCO)no[n+]1[O-] | 4.47 | 4.44 |  |  |  |  |  |  |
| CC1(C)CC[C@]2(C(=O)NCC(=O)OCCOCCOc3no[n+]([O-])c3S(=O)(=O)c3ccccc3)CC[C@]3(C)[C@H](C(=O)C=C4[C@@]5(C)C=C(C#N)C(=O)C(C)(C)[C@@H]5CC[C@]43C)[C@@H]2C1 | 6.06 | 6.25 |  |  | > 90 | > 90 | 5.50 |  |
| CC1(C)CC[C@]2(C(=O)NCC(=O)OCCCCCCOc3no[n+]([O-])c3S(=O)(=O)c3ccccc3)CC[C@]3(C)[C@H](C(=O)C=C4[C@@]5(C)C=C(C#N)C(=O)C(C)(C)[C@@H]5CC[C@]43C)[C@@H]2C1 | 6.45 | 6.47 |  |  | > 90 | > 90 | 5.85 |  |
